Columns and labels:
[1] = molecular target: T1, Adrenergic receptor alpha-1 (Rattus norvegicus, UniProt P15823+P23944+P43140); assay: Binding affinity against alpha-1 adrenergic receptor from rat using [3H]-prazosin as radioligand; assay type: protein assay
T1 sequence (P15823 whole entry): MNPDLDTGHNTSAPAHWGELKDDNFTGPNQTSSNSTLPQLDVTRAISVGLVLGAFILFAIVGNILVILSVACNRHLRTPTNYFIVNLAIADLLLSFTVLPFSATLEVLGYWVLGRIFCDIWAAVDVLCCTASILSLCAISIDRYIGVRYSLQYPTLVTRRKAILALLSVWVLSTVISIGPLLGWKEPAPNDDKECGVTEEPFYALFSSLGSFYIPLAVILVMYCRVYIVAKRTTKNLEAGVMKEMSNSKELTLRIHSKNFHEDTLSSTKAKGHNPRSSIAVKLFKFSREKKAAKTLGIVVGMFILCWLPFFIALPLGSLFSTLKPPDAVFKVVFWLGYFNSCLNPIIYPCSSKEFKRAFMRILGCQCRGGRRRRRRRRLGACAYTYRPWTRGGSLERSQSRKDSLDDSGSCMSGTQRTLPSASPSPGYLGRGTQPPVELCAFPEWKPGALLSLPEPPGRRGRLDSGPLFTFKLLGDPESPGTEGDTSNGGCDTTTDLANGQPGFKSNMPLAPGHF
T1 sequence (P23944 whole entry): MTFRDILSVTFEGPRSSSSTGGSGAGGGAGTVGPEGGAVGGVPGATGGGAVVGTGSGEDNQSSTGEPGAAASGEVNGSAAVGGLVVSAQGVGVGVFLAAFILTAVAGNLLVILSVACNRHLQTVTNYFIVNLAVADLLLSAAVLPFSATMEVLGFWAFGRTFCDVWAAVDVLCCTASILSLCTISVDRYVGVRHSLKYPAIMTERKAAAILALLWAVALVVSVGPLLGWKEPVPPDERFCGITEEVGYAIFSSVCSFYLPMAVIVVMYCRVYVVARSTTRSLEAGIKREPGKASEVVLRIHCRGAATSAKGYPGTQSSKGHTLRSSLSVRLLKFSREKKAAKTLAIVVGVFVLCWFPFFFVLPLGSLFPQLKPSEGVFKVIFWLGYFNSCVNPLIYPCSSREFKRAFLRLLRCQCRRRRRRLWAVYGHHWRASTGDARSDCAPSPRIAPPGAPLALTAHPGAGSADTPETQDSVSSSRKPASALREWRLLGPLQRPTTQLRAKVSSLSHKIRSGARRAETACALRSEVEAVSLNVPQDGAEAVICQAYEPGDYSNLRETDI
T1 sequence (P43140 whole entry): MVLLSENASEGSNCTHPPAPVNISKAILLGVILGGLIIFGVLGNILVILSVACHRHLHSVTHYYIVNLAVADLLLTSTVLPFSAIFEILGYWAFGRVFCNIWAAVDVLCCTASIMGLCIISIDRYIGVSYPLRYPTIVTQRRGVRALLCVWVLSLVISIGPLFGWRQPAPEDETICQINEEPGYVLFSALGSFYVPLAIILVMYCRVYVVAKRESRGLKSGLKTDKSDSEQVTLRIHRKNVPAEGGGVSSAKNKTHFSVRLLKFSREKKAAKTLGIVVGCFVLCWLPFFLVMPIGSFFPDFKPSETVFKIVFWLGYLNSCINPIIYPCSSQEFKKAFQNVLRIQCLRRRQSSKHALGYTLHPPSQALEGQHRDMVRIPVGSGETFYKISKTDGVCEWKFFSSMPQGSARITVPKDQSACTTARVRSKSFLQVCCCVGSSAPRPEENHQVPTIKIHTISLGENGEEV
How it was run: (§1)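 Rat cortical membranes (Sprague–Dawley, triple-washed; 200 μg protein) incubated with 0.8 nM [3H]prazosin in 140 mM NaCl/5 mM MgCl2/50 mM Tris-HCl pH 7.4, 60 min at room temperature. Nine concentrations in duplicate, 1% DMSO final. Nonspecific binding defined by 10 μM phentolamine.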

[2] = molecular target: T2, Glutamate NMDA receptor; Grin1/Grin2b (Rattus norvegicus, UniProt P35439+Q00960); assay: Antagonistic activity against rat NR1A/2B receptor expressed in Xenopus oocytes; assay type: functional, cell-based, Oocyte
How it was run: (§2)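 Cloned NR1A/2B receptors in oocytes, recorded by two-electrode voltage clamp at -70 mV in nominally Ca2+-free Ringer (pH 7.4). Drugs are bath perfused, with final DMSO 0.1–1%. IC50 for inhibition of NMDA responses is fitted from partial 3–5 point curves, with the residual fractional response ('min') fixed at 0.15. Mean ± SEM.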

[3] = molecular target: T3, Glutamate NMDA receptor; Grin1/Grin2a (Rattus norvegicus, UniProt P35439+Q00959); assay: Antagonistic activity against rat NR1A/2A receptor, expressed in Xenopus oocytes; assay type: functional, cell-based, Oocyte
How it was run: (§3)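 Two-electrode voltage clamp at -70 mV in nominally Ca2+-free Ringer (NaCl 115, KCl 2, BaCl2 1.8, HEPES 5 mM, pH 7.4). Drugs are given by bath perfusion at 7–10 mL/min, with final DMSO 0.1–1%. Inhibition of NMDA responses is measured, and IC50 is fitted from partial 3–5 point concentration–inhibition curves with a free residual minimum. Mean ± SEM, n as reported.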

D(2) dopamine receptor = D(2) dopamine receptor (Rattus norvegicus, UniProt P61169); assay: Binding affinity against Dopamine receptor D2 from rat using [3H]raclopride as radioligand
How it was run: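 Washed Sprague–Dawley rat striatal membranes (200 μg protein) incubated with 3 nM [3H]raclopride in 120 mM NaCl/5 mM KCl/50 mM Tris-HCl pH 7.4, 60 min at room temperature. Nine concentrations in duplicate, 1% DMSO final. Nonspecific binding with 300 μM sulpiride.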

[4] = molecular target: T2, Glutamate NMDA receptor; Grin1/Grin2b; assay: Antagonistic activity against rat N-methyl-D-aspartate glutamate receptor 1/2B expressed in Xenopus oocytes; assay type: functional, cell-based, Oocyte; how it was run: as §2
[5] = molecular target: T3, Glutamate NMDA receptor; Grin1/Grin2a; assay: Antagonistic activity against rat N-methyl-D-aspartate glutamate receptor 1/2A, expressed in Xenopus oocytes; assay type: functional, cell-based, Oocyte; how it was run: as §3
[6] = molecular target: T4, Glutamate NMDA receptor; Grin1/Grin2c (Rattus norvegicus, UniProt P35439+Q00961); assay: Antagonistic activity against rat N-methyl-D-aspartate glutamate receptor 1/2C expressed in Xenopus oocytes; assay type: functional, cell-based, Oocyte; how it was run: as §3
[7] = molecular target: T1, Adrenergic receptor alpha-1; assay: The compound was tested for binding affinity against Alpha-1 adrenergic receptor from rat using [3H]prazosin as radioligand; assay type: protein assay; how it was run: as §1
[8] = molecular target: T4, Glutamate NMDA receptor; Grin1/Grin2c; assay: The compound was tested for antagonistic activity against rat NR1A/2C receptor expressed in Xenopus oocytes; assay type: functional, cell-based, Oocyte
How it was run: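 Drugs are given by bath perfusion at 7–10 mL/min, with final DMSO 0.1–1%. Inhibition of NMDA responses is measured, and IC50 is fitted from partial 3–5 point concentration–inhibition curves with a free residual minimum. Mean ± SEM, n as reported.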

[9] = Antagonistic activity against rat NR1A/2A receptor, expressed in Xenopus oocytes.; assay type: functional, cell-based; details: Oocyte; how it was run: as §3

T4 sequence (Q00961 whole entry, other chains not shown): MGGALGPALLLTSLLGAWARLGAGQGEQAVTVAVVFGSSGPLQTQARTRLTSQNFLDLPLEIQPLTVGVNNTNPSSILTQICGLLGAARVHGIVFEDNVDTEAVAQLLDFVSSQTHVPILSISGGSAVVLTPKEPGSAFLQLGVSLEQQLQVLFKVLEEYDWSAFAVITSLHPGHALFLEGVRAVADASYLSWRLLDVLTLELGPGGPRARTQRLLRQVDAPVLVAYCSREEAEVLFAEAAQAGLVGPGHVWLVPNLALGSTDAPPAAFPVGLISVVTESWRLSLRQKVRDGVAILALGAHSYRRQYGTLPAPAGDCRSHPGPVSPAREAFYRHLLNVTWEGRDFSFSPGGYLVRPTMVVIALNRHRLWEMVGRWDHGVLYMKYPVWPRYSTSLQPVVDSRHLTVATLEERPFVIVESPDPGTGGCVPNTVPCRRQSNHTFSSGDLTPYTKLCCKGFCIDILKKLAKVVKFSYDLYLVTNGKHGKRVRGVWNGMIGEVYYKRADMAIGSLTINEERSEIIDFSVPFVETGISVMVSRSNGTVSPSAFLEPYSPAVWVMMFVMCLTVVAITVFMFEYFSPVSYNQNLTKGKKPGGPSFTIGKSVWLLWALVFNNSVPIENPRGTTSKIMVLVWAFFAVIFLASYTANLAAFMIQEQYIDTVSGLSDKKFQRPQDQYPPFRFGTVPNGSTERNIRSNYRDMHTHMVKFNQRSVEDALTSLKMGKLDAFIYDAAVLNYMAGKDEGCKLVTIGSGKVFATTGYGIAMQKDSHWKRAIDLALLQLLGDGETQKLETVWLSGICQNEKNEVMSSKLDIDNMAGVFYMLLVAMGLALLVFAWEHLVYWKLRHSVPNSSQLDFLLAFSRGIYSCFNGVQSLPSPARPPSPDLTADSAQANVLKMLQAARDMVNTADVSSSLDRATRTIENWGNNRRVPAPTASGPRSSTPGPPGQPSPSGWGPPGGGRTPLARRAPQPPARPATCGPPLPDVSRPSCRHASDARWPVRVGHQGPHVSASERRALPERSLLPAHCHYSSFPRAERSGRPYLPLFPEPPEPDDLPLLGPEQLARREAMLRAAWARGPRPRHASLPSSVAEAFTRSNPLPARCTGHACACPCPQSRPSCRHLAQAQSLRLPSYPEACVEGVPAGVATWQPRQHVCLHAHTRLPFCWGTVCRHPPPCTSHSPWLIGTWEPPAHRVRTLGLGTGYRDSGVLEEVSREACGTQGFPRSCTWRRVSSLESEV
Sequence of D(2) dopamine receptor (P61169 whole entry): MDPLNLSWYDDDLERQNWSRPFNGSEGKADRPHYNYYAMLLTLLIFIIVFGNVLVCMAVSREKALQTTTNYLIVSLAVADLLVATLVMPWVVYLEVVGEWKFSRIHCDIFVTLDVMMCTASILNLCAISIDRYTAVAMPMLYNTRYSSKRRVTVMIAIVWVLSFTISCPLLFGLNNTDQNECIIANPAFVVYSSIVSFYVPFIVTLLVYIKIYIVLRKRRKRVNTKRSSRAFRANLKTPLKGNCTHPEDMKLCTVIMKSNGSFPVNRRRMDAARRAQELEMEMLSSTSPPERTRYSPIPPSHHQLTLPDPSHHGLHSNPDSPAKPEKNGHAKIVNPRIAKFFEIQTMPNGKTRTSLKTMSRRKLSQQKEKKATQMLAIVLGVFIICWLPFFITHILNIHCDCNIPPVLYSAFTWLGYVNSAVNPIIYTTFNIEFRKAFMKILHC
T3 sequence (Q00959 whole entry, other chains not shown, the tested form may be a part): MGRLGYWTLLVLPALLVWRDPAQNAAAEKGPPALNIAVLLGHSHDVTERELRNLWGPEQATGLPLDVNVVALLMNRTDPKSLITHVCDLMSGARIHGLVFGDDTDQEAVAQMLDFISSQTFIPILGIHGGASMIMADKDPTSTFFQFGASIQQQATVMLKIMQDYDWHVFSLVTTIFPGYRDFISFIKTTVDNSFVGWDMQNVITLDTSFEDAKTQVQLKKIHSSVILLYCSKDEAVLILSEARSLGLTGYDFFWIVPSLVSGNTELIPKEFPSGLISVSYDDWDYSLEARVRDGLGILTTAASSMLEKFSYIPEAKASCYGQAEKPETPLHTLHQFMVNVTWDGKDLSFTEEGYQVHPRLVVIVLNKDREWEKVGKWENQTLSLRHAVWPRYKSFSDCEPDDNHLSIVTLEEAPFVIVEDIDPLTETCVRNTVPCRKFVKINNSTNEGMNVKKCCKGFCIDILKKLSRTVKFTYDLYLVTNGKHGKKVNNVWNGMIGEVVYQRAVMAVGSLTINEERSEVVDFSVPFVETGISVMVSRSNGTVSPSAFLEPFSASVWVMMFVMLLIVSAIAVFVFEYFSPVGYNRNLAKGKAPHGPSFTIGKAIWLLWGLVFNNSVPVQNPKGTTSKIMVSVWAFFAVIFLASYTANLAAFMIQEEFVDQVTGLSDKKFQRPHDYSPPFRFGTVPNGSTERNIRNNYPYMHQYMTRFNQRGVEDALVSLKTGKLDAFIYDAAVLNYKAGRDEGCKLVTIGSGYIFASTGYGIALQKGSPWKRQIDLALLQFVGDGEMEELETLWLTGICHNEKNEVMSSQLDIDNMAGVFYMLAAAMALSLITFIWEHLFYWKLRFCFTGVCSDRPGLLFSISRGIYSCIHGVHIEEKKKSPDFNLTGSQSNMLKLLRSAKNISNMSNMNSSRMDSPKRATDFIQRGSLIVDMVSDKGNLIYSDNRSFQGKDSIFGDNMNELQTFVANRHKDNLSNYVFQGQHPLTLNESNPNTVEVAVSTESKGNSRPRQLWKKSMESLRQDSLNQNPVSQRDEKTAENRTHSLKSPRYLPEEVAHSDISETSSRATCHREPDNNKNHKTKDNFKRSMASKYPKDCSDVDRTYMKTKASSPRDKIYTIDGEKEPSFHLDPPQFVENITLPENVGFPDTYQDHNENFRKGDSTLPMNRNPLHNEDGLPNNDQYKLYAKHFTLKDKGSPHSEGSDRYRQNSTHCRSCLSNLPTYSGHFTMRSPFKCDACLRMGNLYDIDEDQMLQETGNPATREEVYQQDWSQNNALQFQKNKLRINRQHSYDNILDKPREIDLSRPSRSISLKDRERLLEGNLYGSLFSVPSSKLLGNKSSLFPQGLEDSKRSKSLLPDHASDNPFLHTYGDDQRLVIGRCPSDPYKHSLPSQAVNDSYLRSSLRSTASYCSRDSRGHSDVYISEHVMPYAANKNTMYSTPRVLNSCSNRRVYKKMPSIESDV
T2 sequence (Q00960 whole entry, other chains not shown, the tested form may be a part): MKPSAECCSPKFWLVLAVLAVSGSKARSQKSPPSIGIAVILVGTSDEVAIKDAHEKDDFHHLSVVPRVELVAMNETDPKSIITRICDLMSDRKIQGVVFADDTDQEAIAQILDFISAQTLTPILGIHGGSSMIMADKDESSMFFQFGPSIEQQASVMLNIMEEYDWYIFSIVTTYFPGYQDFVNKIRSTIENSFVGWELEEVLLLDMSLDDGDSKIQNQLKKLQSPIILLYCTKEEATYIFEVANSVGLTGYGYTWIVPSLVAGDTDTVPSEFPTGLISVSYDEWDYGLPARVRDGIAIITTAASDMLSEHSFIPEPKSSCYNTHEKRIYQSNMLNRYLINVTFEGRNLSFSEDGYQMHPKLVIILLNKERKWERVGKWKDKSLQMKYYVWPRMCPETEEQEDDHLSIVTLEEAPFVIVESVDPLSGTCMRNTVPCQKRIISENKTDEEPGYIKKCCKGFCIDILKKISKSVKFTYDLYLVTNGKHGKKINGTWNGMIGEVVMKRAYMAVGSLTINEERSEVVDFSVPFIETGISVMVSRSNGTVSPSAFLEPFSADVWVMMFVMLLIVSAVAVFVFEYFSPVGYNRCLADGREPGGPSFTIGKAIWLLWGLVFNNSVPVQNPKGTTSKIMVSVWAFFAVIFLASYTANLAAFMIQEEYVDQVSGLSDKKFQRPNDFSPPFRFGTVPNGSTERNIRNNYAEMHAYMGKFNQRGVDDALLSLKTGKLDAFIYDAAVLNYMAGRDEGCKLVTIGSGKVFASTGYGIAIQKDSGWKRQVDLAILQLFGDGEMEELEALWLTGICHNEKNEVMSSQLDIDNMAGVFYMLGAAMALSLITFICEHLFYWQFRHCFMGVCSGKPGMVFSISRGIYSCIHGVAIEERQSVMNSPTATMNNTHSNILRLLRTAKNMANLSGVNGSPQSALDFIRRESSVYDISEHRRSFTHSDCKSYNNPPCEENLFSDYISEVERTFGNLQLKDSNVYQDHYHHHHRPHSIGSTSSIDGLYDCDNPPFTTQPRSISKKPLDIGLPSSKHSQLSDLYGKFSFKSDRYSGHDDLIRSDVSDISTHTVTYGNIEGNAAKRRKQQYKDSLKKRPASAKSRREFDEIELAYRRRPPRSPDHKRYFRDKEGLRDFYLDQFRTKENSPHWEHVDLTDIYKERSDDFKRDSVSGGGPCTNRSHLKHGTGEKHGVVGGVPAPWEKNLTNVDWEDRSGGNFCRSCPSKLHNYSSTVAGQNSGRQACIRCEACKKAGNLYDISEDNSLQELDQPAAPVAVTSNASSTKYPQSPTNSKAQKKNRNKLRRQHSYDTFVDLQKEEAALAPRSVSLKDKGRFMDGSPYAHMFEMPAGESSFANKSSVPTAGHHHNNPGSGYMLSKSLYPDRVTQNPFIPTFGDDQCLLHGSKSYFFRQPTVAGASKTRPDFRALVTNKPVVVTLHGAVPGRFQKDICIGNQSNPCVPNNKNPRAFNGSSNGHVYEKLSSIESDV

Row | SMILES | IC50 [1] | IC50 [2] | IC50 [3] | IC50 (D(2) dopamine receptor) | IC50 [4] | IC50 [5] | IC50 [6] | IC50 [7] | IC50 [8] | IC50 [9]
1 | Cc1ccc(CC2CCN(CCC#Cc3ccc(N)cc3)CC2)cc1 | 1.2 µM | 0.31 µM | 75 µM | 0.8 µM | – | – | – | – | 27 µM | –
2 | Nc1ccccc1C#CCCN1CCC(Cc2ccccc2)CC1 | – | 1.1 µM | 70 µM | – | – | – | – | – | > 100 µM | –
3 | Cc1ccc(CC2(O)CCN(CCC#Cc3ccc(N)cc3)CC2)cc1 | 85 µM | 0.37 µM | 68 µM | 10 µM | – | – | – | – | > 100 µM | –
4 | C(#Cc1ccccc1)CCN1CCC(Cc2ccccc2)CC1 | – | 4.7 µM | – | – | – | – | – | – | – | > 100 µM
5 | Nc1ccc(C#CCCN2CCC(Cc3ccc(Cl)cc3)CC2)cc1 | – | 1.2 µM | – | – | – | – | – | – | – | –
6 | CS(=O)(=O)Nc1ccc(C#CCCCN2CCC(Cc3ccccc3)CC2)cc1 | – | – | – | 2.3 µM | 0.28 µM | > 100 µM | > 100 µM | 1.1 µM | – | –
7 | Nc1ccc(C#CCCN2CCC(O)(Cc3ccccc3)CC2)cc1 | 63 µM | 0.83 µM | > 100 µM | 15 µM | – | – | – | – | – | –
8 | CC(=O)Nc1ccc(C#CCCCN2CCC(Cc3ccccc3)CC2)cc1 | – | – | – | – | 1.4 µM | > 100 µM | > 100 µM | – | – | –
9 | Clc1cccc(C#CCCN2CCC(Cc3ccccc3)CC2)c1 | – | 3.8 µM | > 100 µM | – | – | – | – | – | > 100 µM | –
10 | CC(=O)Nc1ccc(C#CCCN2CCC(Cc3ccccc3)CC2)cc1 | – | – | – | 0.1 µM | 0.26 µM | > 100 µM | > 100 µM | 1.1 µM | – | –
11 | CC(=O)Nc1ccc(C#CCN2CCC(Cc3ccccc3)CC2)cc1 | – | – | – | – | 13 µM | 56 µM | > 100 µM | – | – | –
12 | Nc1cccc(C#CCCN2CCC(Cc3ccccc3)CC2)c1 | – | 1.1 µM | > 100 µM | – | – | – | – | – | > 100 µM | –
13 | CS(=O)(=O)Nc1ccc(C#CCCN2CCC(Cc3ccccc3)CC2)cc1 | – | – | – | 0.2 µM | 0.24 µM | > 100 µM | > 100 µM | 1.2 µM | – | –
14 | CN(C)c1ccc(C#CCCN2CCC(Cc3ccccc3)CC2)cc1 | – | – | – | – | 15 µM | > 100 µM | > 100 µM | – | – | –
15 | Nc1ccc(C#CCN2CCC(Cc3ccccc3)CC2)cc1 | – | – | > 100 µM | – | – | – | – | – | > 100 µM | –
16 | Nc1ccc(C#CCCN2CCC(Cc3ccccc3)CC2)cc1N | 1 µM | 0.19 µM | > 100 µM | 1.1 µM | – | – | – | – | > 100 µM | –
17 | Clc1ccccc1C#CCCN1CCC(Cc2ccccc2)CC1 | – | 1.2 µM | 85 µM | – | – | – | – | – | > 100 µM | –
18 | Nc1ccc(C#CCCCN2CCC(Cc3ccccc3)CC2)cc1 | – | 0.38 µM | 12 µM | – | – | – | – | – | > 100 µM | –
19 | Nc1ccc(C#CCCN2CCC(O)(Cc3ccc(F)cc3)CC2)cc1 | 31 µM | 0.65 µM | 29 µM | 7.9 µM | – | – | – | – | > 100 µM | –
20 | Nc1ccc(C#CCCN2CCC(Cc3ccc(F)cc3)CC2)cc1 | 0.7 µM | 0.26 µM | 70 µM | 0.4 µM | – | – | – | – | > 100 µM | –
21 | Oc1ccc(C#CCN2CCC(Cc3ccccc3)CC2)cc1 | 1.5 µM | 0.1 µM | > 100 µM | 1.7 µM | – | – | – | – | > 100 µM | –
22 | CS(=O)(=O)Nc1ccc(C#CCN2CCC(Cc3ccccc3)CC2)cc1 | – | – | – | 12 µM | 0.15 µM | > 100 µM | > 100 µM | 2.2 µM | – | –
23 | NCc1cccc(C#CCCN2CCC(Cc3ccccc3)CC2)c1 | – | – | – | 0.3 µM | 0.52 µM | – | > 100 µM | 0.8 µM | – | –

Second part, the compound after the results:

Row | IC50 [1] | IC50 [2] | IC50 [3] | IC50 (D(2) dopamine receptor) | IC50 [4] | IC50 [5] | IC50 [6] | IC50 [7] | IC50 [8] | IC50 [9] | SMILES
24 | 0.58 µM | 0.17 µM | > 100 µM | 0.29 µM | – | – | – | – | – | – | Oc1ccc(C#CCCN2CCC(Cc3ccccc3)CC2)cc1
25 | – | – | – | 0.1 µM | 0.31 µM | 22 µM | > 100 µM | 1.4 µM | – | – | NS(=O)(=O)c1ccc(C#CCCN2CCC(Cc3ccccc3)CC2)cc1
26 | – | 2.7 µM | > 100 µM | – | – | – | – | – | > 100 µM | – | Fc1ccc(C#CCCN2CCC(Cc3ccccc3)CC2)cc1
27 | – | 4 µM | 47 µM | – | – | – | – | – | > 100 µM | – | Clc1ccc(C#CCCN2CCC(Cc3ccccc3)CC2)cc1
28 | – | – | – | 0.3 µM | 0.46 µM | 84 µM | > 100 µM | 1 µM | – | – | CNc1ccc(C#CCCN2CCC(Cc3ccccc3)CC2)cc1
29 | – | 2.6 µM | > 100 µM | – | – | – | – | – | > 100 µM | – | COc1ccc(C#CCCN2CCC(Cc3ccccc3)CC2)cc1
30 | – | 4.2 µM | 42 µM | – | – | – | – | – | > 100 µM | – | Cc1ccc(C#CCCN2CCC(Cc3ccccc3)CC2)cc1
31 | – | – | > 100 µM | – | – | – | – | – | > 100 µM | – | O=[N+]([O-])c1ccc(C#CCCN2CCC(Cc3ccccc3)CC2)cc1
32 | – | – | – | – | 2 µM | > 100 µM | > 100 µM | – | – | – | NC(=O)c1ccc(C#CCCN2CCC(Cc3ccccc3)CC2)cc1
33 | 1 µM | 0.43 µM | – | 0.8 µM | – | – | – | – | – | – | Nc1ccc(C#CCCN2CCC(Cc3ccccc3)CC2)cc1
